Tests used:
Cavia porcellus [1] = organism: Cavia porcellus; assay: Antispasmodic activity against isolated guinea pig ileum with metacholine as a spasmogen according to the method of Magnus.; type: functional; conditions: read-out: ID50 (the source's name)
Summary of the method: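 Guinea pig ileum segment in a 25-mL organ bath of Tyrode solution at 37 °C, gassed with 5% CO2–95% O2, equilibrated about 30 min. Repeated standard methacholine chloride challenges (4 × 10^-6 M) confirm a consistent response. Percent inhibition of contraction is measured and ID50 is taken by linear regression.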

Cavia porcellus [2] = organism: Cavia porcellus; assay: Potency (isolated guinea pig ileum) relative to adiphenine was determined.; type: functional
Rattus norvegicus = organism: Rattus norvegicus; assay: Potency (isolated rat ileum) relative to adiphenine was determined.; type: functional
[3] = molecular target: Muscarinic acetylcholine receptor; assay: Affinity for the Muscarinic acetylcholine receptor; type: protein assay, Rattus norvegicus
[4] = molecular target: Muscarinic acetylcholine receptor; assay: pA2 value represents the affinity for the Muscarinic acetylcholine receptor and was calculated according to the Ariens and Van Rossum; type: protein assay
Summary of the method: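 Terminal ileum from male Sprague-Dawley rats (250–300 g) killed by cervical dislocation, in a 10-mL bath of Tyrode solution at 35 °C gassed with 95% O2/5% CO2, equilibrated ≥30 min. Cumulative ACh 0.05–1.0 μg/mL at 3-min intervals gives the control curve. After washout and 30 min, compound is added; 10 min later ACh 1–300 μg/mL is given cumulatively. Contraction is read in mm. pA2 = pAx + log(x − 1), with x the ACh EC50 ratio, by linear regression over two or more experiments at four or more dose levels.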

| Compound | IC50 (Cavia porcellus [1]; Cavia porcellus, Ileum) | Relative potency (Cavia porcellus [2]) | Relative potency (Rattus norvegicus) | pA2 [3] | IC50 (Cavia porcellus [1]) | pA2 [4] |
| --- | --- | --- | --- | --- | --- | --- |
| CCN(CC)CCOC(=O)C(c1ccccc1)(c1ccccc1)C(C)C.Cl | 1300 nM | 0.57 |  |  |  |  |
| CCN(CC)CCOC(=O)C(CC)(c1ccccc1)c1ccccc1.Cl | 330 nM | 2.24 | 0.15 | 6.63 |  |  |
| CCN(CC)CCOC(=O)C(CC(C)C)(c1ccccc1)c1ccccc1.Cl | 1200 nM | 0.62 |  |  |  |  |
| CCN(CC)CCOC(=O)C(C)(c1ccccc1)c1ccccc1.Cl | 53 nM | 14 | 9 | 8.4 |  |  |
| C=C(C(=O)OCCN(CC)CC)c1ccccc1.Cl |  |  | 0.03 | 5.86 |  |  |
| CCCCC(C(=O)OCCN(CC)CC)(c1ccccc1)c1ccccc1.Cl | 2600 nM | 0.28 |  |  |  |  |
| CCN(CC)CCOC(=O)C(CCCCO)c1ccccc1.Cl (racemic) |  | 0.67 |  |  | 1100 nM |  |
| CCN(CC)CCOC(=O)C(CO)c1ccccc1.Cl (racemic) |  | 10.57 | 0.48 |  | 70 nM | 7.13 |
| CCN(CC)CCO[C@H]1CCCC[C@@H]1c1ccccc1.Cl (relative stereo) |  |  | 0.09 | 6.38 |  |  |
| CCN(CC)CCO[C@@H]1CCCC[C@@H]1c1ccccc1.Cl (relative stereo) |  |  | 0.47 | 7.13 |  |  |
| CCN(CC)CCOC(=O)C(CCCCO)c1ccccc1.Cl (single isomer, unassigned; (+)) | 1000 nM | 0.74 |  |  |  |  |
| CCN(CC)CCOC(=O)C(COS(=O)(=O)c1ccc(C)cc1)c1ccccc1.Cl (single isomer, unassigned; (+)) |  |  | 0.17 | 6.67 |  |  |
| CCN(CC)CCOC(=O)C(CO)c1ccccc1.Cl (single isomer, unassigned; (+)) |  | 3.52 |  |  | 210 nM |  |
| CCN(CC)CCOC(=O)C(COS(=O)(=O)c1ccc(C)cc1)c1ccccc1.Cl (single isomer, unassigned; (-)) |  |  | 0.09 | 6.42 |  |  |
| CCN(CC)CCOC(=O)C(CO)c1ccccc1.Cl (single isomer, unassigned; (-)) |  | 23.87 | 0.91 | 7.4 | 31 nM |  |
| CCN(CC)CCOC(=O)C(c1ccccc1)c1ccccc1.Cl [ADIPHENINE HYDROCHLORIDE] | 740 nM | 1 | 1 | 7.45 |  |  |
| CCCC(C(=O)OCCN(CC)CC)(c1ccccc1)c1ccccc1.Cl [PROADIFEN HYDROCHLORIDE] | 1200 nM | 0.62 |  |  |  |  |

Source: ChEMBL document CHEMBL1123667, “Molecular modification of anticholinergics as probes for muscarinic receptors. 1. Amino esters of alpha-substituted phenylacetic acid and related analogues” (J Med Chem, 1987)
